Published values from different studies.
Cell line: MDA-MB-231
Effect on: cell growth or viability

SMILES | test | conditions | quantity | value
COc1ccc(COC[C@@](O)(CNCc2ccc(F)cc2)[C@@H]2CC[C@@H](C)C[C@H]2OCc2ccc(OC)cc2)cc1 | MTT | 10 µM, 72 h | inhibition | 91.7%
Cc1cc(NC(=O)C=Cc2ccccc2)cc(-c2ccnc(N3CCC(CO)CC3)c2)c1 | MTT | 5 µM | inhibition | 59.8%
Cc1c(Cc2ccccc2)c(=O)oc2c(C)c(OCC(=O)NN=Cc3ccco3)ccc12 | MTT | 31.25 µg/mL | viability | 15.3%
Nc1ccccc1NC(=O)c1ccc(CNc2ccc(NC3=C(Cl)C(=O)c4cccnc4C3=O)cc2)cc1 | MTT | 48 h | IC50 | 1.07 µM
C[C@@H]1CC[C@@H]([C@@](O)(CNCc2cccc3ccccc23)COCc2ccccc2)[C@H](OCc2ccccc2)C1 | MTT | 10 µM, 72 h | inhibition | 83%
O=C(C=Cc1ccccc1)Nc1cccc(-c2ccnc(N3CCC(CO)CC3)c2)c1 | MTT | 5 µM | inhibition | 67.4%
CCc1c(C)c2ccc(OCc3nnc(S)n3N)c(C)c2oc1=O | MTT | 1000 µg/mL | viability | 5.38%
C[C@@H]1CC[C@@H]([C@](O)(CNCc2ccc(F)cc2)COCc2ccc(F)cc2)[C@H](OCc2ccc(F)cc2)C1 | MTT | 30 µM, 72 h | inhibition | 95%
CCc1c(C)c2ccc(OCC=Cc3ccccc3)c(C)c2oc1=O | MTT | 1000 µg/mL | viability | 2.75%
C=CC(=O)c1cccnc1Nc1cc(C(F)(F)F)ccc1OCc1ccccc1 | SRB | 48 h | GI50 | 18.3 µM
CCc1c(C)c2ccc(OCC(=O)NN=Cc3ccc([N+](=O)[O-])cc3)cc2oc1=O | MTT | 31.25 µg/mL | viability | 36.3%
C[C@@H]1CC[C@@H]([C@](C)(O)CNCc2cccc(F)c2)[C@H](OCc2ccccc2)C1 | MTT | 10 µM, 72 h | inhibition | 41.5%
O=C(C=Cc1cccc(F)c1)Nc1cc(-c2ccnc(N3CCC(O)CC3)c2)ccn1 | MTT | 5 µM | inhibition | 78.3%
COc1ccc(COC[C@@](O)(CNCc2ccccc2)[C@@H]2CC[C@@H](C)C[C@H]2OCc2ccc(OC)cc2)cc1 | MTT | 30 µM, 72 h | inhibition | 101%
COc1cc2c3c(n(CCCN4CCOCC4)c(=O)c2cc1OC)-c1nc2c(cc1C3=O)OCO2 | MTS | 72 h | IC50 | > 2 µM
CCNC(=S)NNC(=O)COc1ccc2c(C)c(CC)c(=O)oc2c1C | MTT | 125 µg/mL | viability | 45%
O=C(C=Cc1ccc(F)cc1)Nc1cc(-c2ccnc(N3CCC(O)CC3)c2)ccn1 | MTT | 5 µM | inhibition | 72.3%
CC(=NNC(=O)COc1ccc2c(C)c(Cc3ccccc3)c(=O)oc2c1C)c1ccc(Br)cc1 | MTT | 250 µg/mL | viability | 22.8%
COc1ccc(CNC[C@](O)(COCc2ccc(OC)cc2)[C@@H]2CC[C@@H](C)C[C@H]2OCc2ccc(OC)cc2)cc1 | MTT | 30 µM, 72 h | inhibition | 98.8%
CC(C)CS(=O)(=O)NCc1cccc(-c2ccc3c(NC(=O)CC4CC4)n[nH]c3c2)c1 | ATP luminescence | 48 h | IC50 | 60 µM
